Measurements as given in ChEMBL document CHEMBL1147105, “In vitro and in vivo activities of PD 0305970 and PD 0326448, new bacterial gyrase/topoisomerase inhibitors with potent antibacterial activities versus multidrug-resistant gram-positive and fastidious organism groups” (2007).

Tests used:
Type in all cases: functional
Enterococcus faecalis [1] = assay: Antibacterial activity against VanB-resistant Enterococcus faecalis
Procedure, shortened: (§1)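 Broth microdilution MIC per CLSI guidelines, incubated at 35°C. Cation-adjusted Mueller-Hinton broth for nonfastidious organisms and staphylococci. Streptococci tested in the same broth with 3% lysed horse blood. Anaerobes tested in supplemented Brucella broth inside an anaerobe chamber (5% CO2, 5% H2, 90% N2), read after 48 h. Strains were mainly recent clinical isolates with confirmed identity.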

Escherichia coli = assay: Antibacterial activity against Escherichia coli
Procedure, shortened: (§2)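 Broth microdilution MIC following CLSI guidelines, in cation-adjusted Mueller-Hinton broth, incubated at 35°C. Recent clinical isolates and reference strains, with identity confirmed by automated and standard microbiological methods. Results reported as MIC range, MIC50 and MIC90.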

Pseudomonas aeruginosa = assay: Antibacterial activity against Pseudomonas aeruginosa; procedure, shortened: as §2
Acinetobacter sp. = assay: Antibacterial activity against Acinetobacter sp.; procedure, shortened: as §2
Haemophilus influenzae [2] = assay: Antibacterial activity against beta-lactamase positive Haemophilus influenzae
Procedure, shortened: (§3)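 Broth microdilution MIC following CLSI guidelines, in Haemophilus test medium at 35°C.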

Burkholderia cepacia = assay: Antibacterial activity against Burkholderia cepacia; procedure, shortened: as §2
Haemophilus influenzae [3] = assay: Antibacterial activity against beta-lactamase negative Haemophilus influenzae; procedure, shortened: as §3
Klebsiella oxytoca = assay: Antibacterial activity against Klebsiella oxytoca; procedure, shortened: as §2
[4] = system: Peptoniphilus asaccharolyticus; assay: Antibacterial activity against Peptostreptococcus asaccharolyticus
Procedure, shortened: (§4)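 Anaerobic broth microdilution MIC following CLSI guidelines, in supplemented Brucella broth. Run in an anaerobe chamber under 5% CO2, 5% H2 and 90% N2 at 35°C, and read after 48 h. Reported as MIC range, MIC50 and MIC90.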

Streptococcus mitis = assay: Antibacterial activity against Streptococcus mitis
Procedure, shortened: (§5)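 Broth microdilution MIC following CLSI guidelines, in cation-adjusted Mueller-Hinton broth with 3% lysed horse blood. Plates incubated at 35°C. Clinical isolates and reference strains, with identity confirmed by standard microbiological methods.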

Staphylococcus aureus [5] = assay: Antibacterial activity against vancomycin-intermediate Staphylococcus aureus; procedure, shortened: as §1
[6] = system: Staphylococcus saprophyticus; assay: Antibacterial activity against Staphylococcus saprophyticus; procedure, shortened: as §2
Streptococcus viridans = assay: Antibacterial activity against Streptococcus viridans; procedure, shortened: as §5
Streptococcus pyogenes = assay: Antibacterial activity against Streptococcus pyogenes; procedure, shortened: as §5
Corynebacterium sp. = assay: Antibacterial activity against Corynebacterium sp.
Procedure, shortened: (§6)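 Broth microdilution MIC following CLSI guidelines, in cation-adjusted Mueller-Hinton broth containing 3% lysed horse blood, incubated at 35°C. Clinical isolates with identity confirmed. Reported as MIC range, MIC50 and MIC90.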

Morganella morganii = assay: Antibacterial activity against Morganella morganii; procedure, shortened: as §2
Streptococcus salivarius = assay: Antibacterial activity against Streptococcus salivarius; procedure, shortened: as §5
Legionella pneumophila = assay: Antibacterial activity against Legionella pneumophila
Procedure, shortened: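 Broth microdilution MIC per CLSI guidelines, run in buffered yeast extract α-ketoglutarate broth at 35°C and read after 48 h.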

Staphylococcus aureus [7] = assay: Antibacterial activity against oxacillin-susceptible Staphylococcus aureus
Procedure, shortened: (§7)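 MIC by CLSI broth microdilution for nonfastidious organisms, in cation-adjusted Mueller-Hinton broth incubated at 35°C.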

Streptococcus equinus = assay: Antibacterial activity against Streptococcus bovis; procedure, shortened: as §5
Staphylococcus warneri = assay: Antibacterial activity against Staphylococcus warneri; procedure, shortened: as §2
Streptococcus agalactiae = assay: Antibacterial activity against Streptococcus agalactiae; procedure, shortened: as §6
Staphylococcus aureus [8] = assay: Antibacterial activity against oxacillin-resistant Staphylococcus aureus; procedure, shortened: as §1
Enterococcus faecalis [9] = assay: Antibacterial activity against Enterococcus faecalis; procedure, shortened: as §1
Shigella dysenteriae = assay: Antibacterial activity against Shigella dysenteriae
[10] = system: Staphylococcus epidermidis; assay: Antibacterial activity against oxacillin-resistant Staphylococcus epidermidis; procedure, shortened: as §1
Streptococcus pneumoniae [11] = assay: Antibacterial activity against penicillin-resistant Streptococcus pneumoniae; procedure, shortened: as §1
Bacteroides ovatus = assay: Antibacterial activity against Bacteroides ovatus; procedure, shortened: as §4
Enterococcus faecium = assay: Antibacterial activity against VanB-resistant Enterococcus faecium; procedure, shortened: as §1
[12] = system: Staphylococcus haemolyticus; assay: Antibacterial activity against Staphylococcus haemolyticus; procedure, shortened: as §6
Corynebacterium jeikeium = assay: Antibacterial activity against Corynebacterium jeikeium; procedure, shortened: as §6
Fusobacterium sp. = assay: Antibacterial activity against Fusobacterium sp.; procedure, shortened: as §4
Prevotella buccae = assay: Antibacterial activity against Prevotella buccae; conditions: Segatella buccae; procedure, shortened: as §4
Streptococcus pneumoniae [13] = assay: Antibacterial activity against penicillin-susceptible Streptococcus pneumoniae; procedure, shortened: as §1
Neisseria meningitidis = assay: Antibacterial activity against Neisseria meningitidis
Procedure, shortened: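 MIC by broth microdilution in gonococcal broth, incubated at 35°C in 5% CO2. Reported as MIC range, MIC50 and MIC90.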

[14] = system: Bacteroides thetaiotaomicron; assay: Antibacterial activity against Bacteroides thetaiotaomicron; procedure, shortened: as §4
Enterobacter cloacae = assay: Antibacterial activity against Enterobacter cloacae; procedure, shortened: as §2
Hoylesella oralis = assay: Antibacterial activity against Prevotella oralis; procedure, shortened: as §4
Prevotella corporis = assay: Antibacterial activity against Prevotella corporis; procedure, shortened: as §4
Fusobacterium nucleatum = assay: Antibacterial activity against Fusobacterium nucleatum; procedure, shortened: as §4
Proteus mirabilis = assay: Antibacterial activity against Proteus mirabilis; procedure, shortened: as §2
Enterococcus faecalis [15] = assay: Antibacterial activity against VanA-resistant Enterococcus faecalis; procedure, shortened: as §1
Staphylococcus aureus [16] = assay: Antibacterial activity against oxacillin and levofloxacin-resistant Staphylococcus aureus; procedure, shortened: as §1
Citrobacter freundii = assay: Antibacterial activity against Citrobacter freundii; procedure, shortened: as §2
Finegoldia magna = assay: Antibacterial activity against Peptostreptococcus magnus; procedure, shortened: as §4
Citrobacter koseri = assay: Antibacterial activity against Citrobacter diversus; procedure, shortened: as §2
[17] = system: Staphylococcus epidermidis; assay: Antibacterial activity against oxacillin-susceptible Staphylococcus epidermidis; procedure, shortened: as §7

C[C@H]1COc2c(N3CCN(C)CC3)c(F)cc3c(=O)c(C(=O)O)cn1c23.C[C@H]1COc2c(N3CCN(C)CC3)c(F)cc3c(=O)c(C(=O)O)cn1c23.O [LEVOFLOXACIN]
0.008 µg/mL: MIC50 (Haemophilus influenzae [2]) | MIC50 (Legionella pneumophila) | MIC50 (Neisseria meningitidis) | MIC90 (Neisseria meningitidis)
64 µg/mL: MIC90 (Pseudomonas aeruginosa) | MIC90 [10] | MIC90 (Staphylococcus aureus [16])
32 µg/mL: MIC90 (Enterococcus faecalis [1]) | MIC90 (Corynebacterium sp.) | MIC90 (Enterococcus faecalis [9]) | MIC90 (Bacteroides ovatus) | MIC90 [12] | MIC90 [14] | MIC50 (Staphylococcus aureus [16])
0.06 µg/mL: MIC50 (Klebsiella oxytoca) | MIC90 (Shigella dysenteriae) | MIC50 (Enterobacter cloacae) | MIC90 (Citrobacter koseri)
8 µg/mL: MIC50 (Staphylococcus aureus [8]) | MIC90 (Staphylococcus aureus [8]) | MIC50 [10] | MIC50 (Bacteroides ovatus) | MIC50 [14]
0.03 µg/mL: MIC50 (Escherichia coli) | MIC90 (Haemophilus influenzae [3]) | MIC50 (Shigella dysenteriae) | MIC (Fusobacterium sp.) | MIC (Fusobacterium nucleatum) | MIC50 (Citrobacter koseri)
0.125 µg/mL: MIC50 (Acinetobacter sp.) | MIC [4] | MIC50 (Morganella morganii) | MIC (Staphylococcus warneri) | MIC50 (Proteus mirabilis) | MIC50 (Citrobacter freundii) | MIC (Finegoldia magna)
2 µg/mL: MIC90 (Klebsiella oxytoca) | MIC90 (Streptococcus pyogenes) | MIC50 (Streptococcus equinus) | MIC90 (Streptococcus equinus) | MIC90 (Prevotella buccae) | MIC90 (Hoylesella oralis) | MIC90 (Prevotella corporis) | MIC90 (Proteus mirabilis)
0.5 µg/mL: MIC90 [6] | MIC50 (Streptococcus pyogenes) | MIC50 (Corynebacterium sp.) | MIC50 (Streptococcus pneumoniae [11]) | MIC90 (Corynebacterium jeikeium) | MIC50 (Streptococcus pneumoniae [13])
4 µg/mL: MIC50 (Burkholderia cepacia) | MIC (Enterococcus faecium)
16 µg/mL: MIC50 (Enterococcus faecalis [1]) | MIC90 (Acinetobacter sp.) | MIC90 (Burkholderia cepacia) | MIC (Staphylococcus aureus [5]) | MIC90 (Morganella morganii) | MIC50 (Enterococcus faecalis [9]) | MIC (Enterococcus faecalis [15]) | MIC90 (Citrobacter freundii)
0.25 µg/mL: MIC50 [6] | MIC50 (Staphylococcus aureus [7]) | MIC90 (Staphylococcus aureus [7]) | MIC50 [12] | MIC50 (Corynebacterium jeikeium) | MIC [17]
1 µg/mL: MIC90 (Escherichia coli) | MIC50 (Pseudomonas aeruginosa) | MIC50 (Streptococcus mitis) | MIC90 (Streptococcus mitis) | MIC50 (Streptococcus viridans) | MIC90 (Streptococcus viridans) | MIC50 (Streptococcus salivarius) | MIC90 (Streptococcus salivarius) | MIC50 (Streptococcus agalactiae) | MIC90 (Streptococcus agalactiae) | MIC90 (Streptococcus pneumoniae [11]) | MIC50 (Prevotella buccae) | MIC90 (Streptococcus pneumoniae [13]) | MIC90 (Enterobacter cloacae) | MIC50 (Hoylesella oralis) | MIC50 (Prevotella corporis)
0.015 µg/mL: MIC90 (Haemophilus influenzae [2]) | MIC50 (Haemophilus influenzae [3]) | MIC90 (Legionella pneumophila)
